This note sets out measurements from ChEMBL document CHEMBL5634116, “Strategies for developing retinoic acid receptor alpha-selective antagonists as novel agents for male contraception” (Eur J Med Chem, 2023).

Data set [1] has as its target T1, Retinoic acid receptor alpha (Homo sapiens, UniProt P10276).
T1 sequence (P10276 whole entry): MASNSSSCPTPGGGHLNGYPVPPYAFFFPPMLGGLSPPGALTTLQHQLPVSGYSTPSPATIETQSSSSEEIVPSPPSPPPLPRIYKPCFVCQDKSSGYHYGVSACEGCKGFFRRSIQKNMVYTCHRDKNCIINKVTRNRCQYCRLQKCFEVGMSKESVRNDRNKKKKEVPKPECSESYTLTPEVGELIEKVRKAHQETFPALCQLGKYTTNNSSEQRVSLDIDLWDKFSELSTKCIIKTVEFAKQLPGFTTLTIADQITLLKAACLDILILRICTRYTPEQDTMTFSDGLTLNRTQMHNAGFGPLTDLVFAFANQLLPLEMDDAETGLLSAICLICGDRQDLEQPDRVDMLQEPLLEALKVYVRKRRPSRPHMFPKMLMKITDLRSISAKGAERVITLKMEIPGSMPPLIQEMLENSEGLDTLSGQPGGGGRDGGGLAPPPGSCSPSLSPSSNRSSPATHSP
Briefly: Antagonist activity at recombinant human RAR-alpha expressed in mammalian cells in presence of 9-cis-RA by luciferase reporter gene based transactivation assay. In kind it is cell-based. Put shortly:
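Compounds 8-point dose response in triplicate, DMSO final 0.4%; overnight at 37 °C, 5% CO2; luminescence after 30 min detection reagent. IC50 by four-parameter logistic fit; agonist-free wells set background.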
(A reporter such as luciferase makes a cellular process visible.)

Data set [2] deals with Mus musculus. Briefly: Effect on spermatogenesis in CD-1 mouse assessed as abnormality in spermatid release at 10 mg/kg/day, po for 2 weeks measured measured after 4 weeks post-cessation of drug treatment by hematoxylin counter-staining based analysis. It counts as functional, organism-based. Conditions: time 6.0 weeks. Put shortly: (§1)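 CD1 males given 10 mg/kg/day orally for 2 weeks dissolved in 20% aqueous Kollisolv (n = 10 per time point); vehicle-only controls n = 5. Testes collected one day or 4 weeks after cessation, fixed in 4% paraformaldehyde or Bouin's, paraffin-embedded, PAS-stained with hematoxylin counterstain and tubules staged by bright-field microscopy.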

The subject of data set [3] is Mus musculus. Briefly: Effect on spermatogenesis in CD-1 mouse assessed as abnormal stage IX tubules at 10 mg/kg/day, po for 2 weeks measured measured after 4 weeks post-cessation of drug treatment by hematoxylin counter-staining based analysis. Conditions: time 6.0 weeks. In kind it is functional, organism-based. The essentials: as §1
A short description of data set [4]: Metabolic stability in CD-1 mouse liver microsomes assessed as compound remaining in presence of NADPH measured for 60 mins at 10^-6 M. Conditions: dose 1 10^-6M, read-out: Stability. In kind it is ADME, Microsome. A general note: Microsomes from liver hold many membrane-bound enzymes, among them those of drug oxidation.
Data set [5] concerns Mus musculus. Briefly: Effect on spermatogenesis in CD-1 mouse assessed as reduction in sperm count administered as Carbitol formulation at 10 mg/kg/day, po for 28 days consecutively measured on day 1 post-cessation of drug treatment by hemocytometry relative to control. In kind it is functional. More on the design: scale not given: the % may be the effect or the level left. Conditions: time 29 day.

Data set [6] can be described thus: Metabolic stability in CD-1 mouse intestinal microsomes assessed as compound remaining at 2 x 10^-6 M in presence of NADPH measured for 60 mins. It counts as ADME, Intestine, Microsome. Conditions: dose 2 10^-6M, read-out: Stability. Put shortly: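 Male CD-1 mouse intestinal microsomes with NADPH, compound at 2.0 ×10−6 M, 60 min; percent parent remaining.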

Calls of active or inactive are those of the source. No cut-off for these calls is given here.

A word on the IC50: it is the concentration at which inhibition is half-maximal. In the case of `Cc1ccc(C2=CC(C)(C)Oc3ccc(C(=O)Nc4ccc(C(=O)O)cc4)cc32)cc1`, the 50% inhibitory concentration (IC50) in data set [1] is 4.6 nM. Also, the outcome in data set [2] and in data set [3] was inactive. In addition, the remaining at 1 h, 1 µM in data set [4] was 100%. Moreover, the Activity in data set [5] is given as approximately 73%. The remaining at 1 h, 2 µM in data set [6] was 100%.
